In ChEMBL document CHEMBL5120974, “Antitubercular Activity of Novel 2-(Quinoline-4-yloxy)acetamides with Improved Drug-Like Properties” (ACS Med Chem Lett, 2022):
≈ marks a conversion by molar mass, not a printed value.

What was measured:
[1] = test system: Mycobacterium tuberculosis; experiment: Antitubercular activity against Mycobacterium tuberculosis H37Rv assessed as bacterial growth inhibition incubated for 7 days by resazurin assay; type: functional; details: 168 h, time 7 day
[2] = Terminal half life in mouse plasma at 121.6 mg/kg,po by HPLC analysis; type: ADME, organism-based; details: read-out: beta t1/2
How it was run: (§1)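 Mouse pharmacokinetics after a single intravenous dose of 25 mg/kg (61.6 μmol/kg) or an oral dose of 121.6 mg/kg (300 μmol/kg). Plasma drug concentrations were quantified over time, including a 24 h sample after oral dosing. Oral bioavailability was estimated by comparing the two routes.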

[3] = Absorption rate constant in mouse plasma at 121.6 mg/kg,po by HPLC analysis; type: ADME, organism-based; details: in vivo; how it was run: as §1
[4] = Chemical stability of the compound in pH 7.4 PBS assessed as remaining product at 10 uM incubated for 24 hrs by HPLC-MS/MS analysis; type: physicochemical; details: PBS pH 7.4, pH 7.4, read-out: Stability
How it was run: (§2)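 Compound incubated 24 h at 37 °C in 0.1 M HCl (pH 1.2), PBS (pH 7.4) or 0.1 M NH₄HCO₃ (pH 9.1). Result is reported as percentage of compound remaining after incubation.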

[5] = Apparent oral clearance in mouse plasma at 121.6 mg/kg,po by HPLC analysis; type: ADME, organism-based; how it was run: as §1
[6] = Inter-compartmental clearance in mouse plasma at 25 mg/kg,iv by HPLC analysis; type: ADME, organism-based; details: in vivo; how it was run: as §1
[7] = Terminal half life in mouse plasma at 25 mg/kg,iv by HPLC analysis; type: ADME, organism-based; details: read-out: beta t1/2; how it was run: as §1
[8] = Chemical stability of the compound in pH 1.2 HCL assessed as remaining product at 10 uM incubated for 24 hrs by HPLC-MS/MS analysis; type: physicochemical; details: HCl pH 1.2, pH 1.2, read-out: Stability; how it was run: as §2
[9] = Solubility of the compound in HCl at pH 1.2 incubated for 4 hrs by liquid chromatography; type: physicochemical; details: HCl pH 1.2, pH 1.2
[10] = test system: HepG2; experiment: Cytotoxicity against human HepG2 cells assessed as reduction in cell viability incubated for 72 hrs by MTT assay; type: functional
How it was run: (§3)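 HepG2 and Vero cells were exposed to compound for 72 h, with viability read by MTT (mitochondrial activity) and neutral red uptake (lysosomal integrity). CC₅₀ is the concentration reducing cell viability by 50%.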

[11] = Permeability of the compound at 10 uM measured after 5 hrs by PAMPA based HPLC-MS/MS analysis; type: ADME; details: read-out: permeability
[12] = Plasma concentration in mouse plasma at 121.6 mg/kg,po measured after 24 hrs by HPLC analysis; type: ADME, organism-based; how it was run: as §1
[13] = Selectivity index, ratio of CC50 for cytotoxicity against African green monkey Vero cells to MIC for antitubercular activity against Mycobacterium tuberculosis H37Rv; type: toxicity, cell-based
How it was run: (§4)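 SI = CC₅₀/MIC, with the MIC taken against H37Rv. CC₅₀ is the concentration that cuts cell viability by 50%, from cells exposed for 72 h. Viability was read by both MTT (mitochondrial activity) and neutral red uptake (lysosomal integrity).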

[14] = Selectivity index, ratio of CC50 for cytotoxicity against human HepG2 cells to MIC for antitubercular activity against Mycobacterium tuberculosis H37Rv; type: toxicity, cell-based; how it was run: as §4
[15] = Cytotoxicity against African green monkey Vero cells assessed as reduction in cell viability incubated for 72 hrs by MTT assay; type: toxicity, cell-based; details: chlorocebus sabaeus; how it was run: as §3
[16] = Metabolic stability in rat liver microsomes assessed as half life measured upto 30 min by HPLC-MS/MS analysis; type: ADME, Microsome
[17] = Clearance in mouse plasma at 121.6 mg/kg,po by HPLC analysis; type: ADME, organism-based; how it was run: as §1
[18] = Oral bioavailability in mouse plasma at 121.6 mg/kg by HPLC analysis; type: ADME, organism-based; how it was run: as §1
[19] = Cmax in mouse plasma at 121.6 mg/kg,po by HPLC analysis; type: ADME, organism-based; set-up: dose 121.6 mg/kg, route po; how it was run: as §1
[20] = Metabolic stability in rat liver microsomes assessed as intrinsic clearance measured upto 30 min by HPLC-MS/MS analysis; type: ADME, Microsome; details: read-out: CLH
[21] = Volume of distribution at steady state in mouse plasma at 25 mg/kg,iv by HPLC analysis; type: ADME, organism-based; details: read-out: Vdss; how it was run: as §1
[22] = Apparent oral volume of distribution in mouse plasma at 121.6 mg/kg,po by HPLC analysis; type: ADME, organism-based; how it was run: as §1
[23] = Chemical stability of the compound in pH 9.1 NH4HCO3 assessed as remaining product at 10 uM incubated for 24 hrs by HPLC-MS/MS analysis; type: physicochemical; details: NH4HCO3 pH 9.1, pH 9.1, read-out: Stability; how it was run: as §2
[24] = Solubility of the compound in PBS at pH 7.4 incubated for 4 hrs by liquid chromatography; type: physicochemical; details: PBS pH 7.4, pH 7.4
[25] = Volume of distribution at steady state in mouse plasma at 121.6 mg/kg,po by HPLC analysis; type: ADME, organism-based; details: in vivo; how it was run: as §1
[26] = Clearance in mouse plasma at 25 mg/kg,iv by HPLC analysis; type: ADME, organism-based; how it was run: as §1
[27] = test system: Mycobacterium tuberculosis; experiment: Antitubercular activity against Mycobacterium tuberculosis H37Rv infected in mouse RAW 264.7 cells assessed as reduction on bacterial colony growth at 2.5 uM incubated for 2 to 3 weeks; type: functional; details: time 2-3 weeks
How it was run: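 Mtb growth inside macrophages (in vitro infection model) was tested with compounds at 2.5 μM; the untreated control got 0.5% DMSO vehicle. Read-out was log₁₀ CFU/well, given as mean ± standard deviation and compared with the untreated group by Dunnett post-test (P < 0.05).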

## COc1ccc2nc(C)cc(OCC(=O)Nc3ccccc3OC)c2c1
[1]
  MIC: 0.44 µM (≈ 0.155 µg/mL)

## COc1ccc2nc(C)cc(OCC(=O)N[C@H]3C[C@H]4C[C@@H]([C@@H]3C)C4(C)C)c2c1
[1]
  MIC: 3.3 µM (≈ 1.26 µg/mL)

## COc1ccc2nc(C)cc(OCC(=O)NC3CCC3)c2c1
[1]
  MIC: 33.3 µM (≈ 10 µg/mL)

## COc1ccc2nc(C)cc(OCC(=O)NC3CCCCCC3)c2c1
[1]
  MIC: 3.7 µM (≈ 1.27 µg/mL)

## CCc1cc(OCC(=O)Nc2ccc(N3CCCCC3)cc2)c2cc(Br)ccc2n1
[1]
  MIC: 0.34 µM (≈ 0.159 µg/mL)

## COc1ccc2nc(C)cc(OCC(=O)N[C@@H](C)C3CCCCC3)c2c1
[1]
  MIC: > 14 µM

## COc1ccc2nc(C)cc(OCC(=O)NC3CCCCC3)c2c1
[1]
  MIC: 7.6 µM (≈ 2.5 µg/mL)

## COc1ccc2nc(C)cc(OCC(=O)N[C@@H]3C[C@@H]4C[C@H]([C@H]3C)C4(C)C)c2c1
[1]
  MIC: 26.1 µM (≈ 9.98 µg/mL)

## Cc1cc(OCC(=O)Nc2ccc(N3CCCCC3)cc2)c2cc(Br)ccc2n1
[1]
  MIC: 0.68 µM (≈ 0.309 µg/mL)

## COc1ccc2nc(C)cc(OCC(=O)NC3CCC(C)CC3)c2c1 (centres undefined)
[1]
  MIC: 7.3 µM (≈ 2.5 µg/mL)

## COc1ccc2nc(C(F)(F)F)cc(OCC(=O)Nc3ccc(N4CCCCC4)cc3)c2c1
[1]
  MIC: 0.17 µM (≈ 0.0781 µg/mL)

## COc1ccc2nc(C)cc(OCC(=O)Nc3ccc4ccccc4c3)c2c1
[1]
  MIC: 0.05 µM (≈ 0.0186 µg/mL)

## O=C(COc1cc(C(F)(F)F)nc2ccc(Br)cc12)Nc1ccc(N2CCCCC2)cc1
[1]
  MIC: 78.7 µM (≈ 40 µg/mL)

## COc1ccc2nc(C)cc(OCC(=O)NCC3CCCCC3)c2c1
[1]
  MIC: 7.3 µM (≈ 2.5 µg/mL)

## CO[C@H]1/C=C/O[C@@]2(C)Oc3c(C)c(O)c4c(O)c(c(/C=N/N5CCN(C)CC5)c(O)c4c3C2=O)NC(=O)/C(C)=C\C=C\[C@H](C)[C@H](O)[C@@H](C)[C@@H](O)[C@@H](C)[C@H](OC(C)=O)[C@@H]1C [RIFAMPIN]
[1]
  MIC: 0.05 µM (≈ 0.0411 µg/mL)

## COc1ccc2nc(C)cc(OCC(=O)NC3CCCC3)c2c1
[1]
  MIC: 15.9 µM (≈ 5 µg/mL)

## COc1ccc2nc(C)cc(OCC(=O)NC3C4CC5CC(C4)CC3C5)c2c1 (centres undefined)
[1]
  MIC: 6.6 µM (≈ 2.51 µg/mL)

## COc1ccc2nc(C)cc(OCC(=O)Nc3ccc(N4CCCCC4)cc3)c2c1
[2]
  half-life: 103 min
[3]
  Ka: 3.01 h⁻¹
[4]
  remaining at 24 h, 10 µM: 100%
[5]
  CL/F: 3.77 mL/min/kg
[6]
  CL: 0.339 L/h/kg
[1]
  MIC: 0.09 µM (≈ 0.0365 µg/mL)
[7]
  half-life: 136 min
[8]
  remaining at 24 h, 10 µM: 58.3%
[9]
  solubility at 4 h: > 2500 µM
[10]
  CC50: > 20 µM
[11]
  Papp at 5 h, 10 µM: 4.5 ×10⁻⁶ cm/s
[12]
  concentration at 24 h: 1140 ng/mL
[13]
  selectivity ratio: > 222
[14]
  selectivity ratio: > 222
[15]
  CC50 at 72 h: > 20 µM
[16]
  half-life: 176 min
[17]
  CL/F: 1.92 mL/min/kg
[18]
  bioavailability: 51%
[19]
  Cmax: 8300 ng/mL
[20]
  CLint scaled: 7.5 mL/min/kg
[21]
  Vd: 0.304 L/kg
[22]
  Vd/F: 0.46 L/kg
[23]
  remaining at 24 h, 10 µM: 62.1%
[24]
  solubility at 4 h: 31.4 µM (≈ 12.7 µg/mL)
[25]
  Vdss: 0.234 L/kg
[26]
  clearance: 1.47 mL/min/kg
[27]
  Activity: 4.13 log10CFU

## COc1ccc2nc(C)cc(OCC(=O)NC3CCCCC3C)c2c1 (centres undefined)
[1]
  MIC: 14.6 µM (≈ 5 µg/mL)

## NNC(=O)c1ccncc1 [ISONIAZID]
[1]
  MIC: 2.3 µM (≈ 0.315 µg/mL)

## COc1ccc2nc(C)cc(OCC(=O)Nc3ccc(N4CCSCC4)cc3)c2c1
[1]
  MIC: 0.37 µM (≈ 0.157 µg/mL)

## CCCc1ccc(NC(=O)COc2cc(C)nc3ccc(OC)cc23)cc1
[1]
  MIC: 0.05 µM (≈ 0.0182 µg/mL)

## COc1ccc2nc(C)cc(OCC(=O)N[C@H](C)C3CCCCC3)c2c1
[1]
  MIC: > 14 µM

## O=C(COc1cc(C(F)(F)F)nc2ccc(Cl)cc12)Nc1ccc(N2CCCCC2)cc1
[1]
  MIC: 86.2 µM (≈ 40 µg/mL)

## CCc1cc(OCC(=O)Nc2ccc(N3CCCCC3)cc2)c2cc(OC)ccc2n1
[1]
  MIC: 0.19 µM (≈ 0.0797 µg/mL)
[10]
  CC50: > 20 µM
[13]
  selectivity ratio: > 105
[14]
  selectivity ratio: > 105
[15]
  CC50 at 72 h: > 20 µM
[27]
  Activity: 4.13 log10CFU

## Cc1cc(OCC(=O)Nc2ccc(N3CCCCC3)cc2)c2cc(Cl)ccc2n1
[1]
  MIC: 0.75 µM (≈ 0.307 µg/mL)

## CCc1cc(OCC(=O)Nc2ccc(N3CCCCC3)cc2)c2cc(Cl)ccc2n1
[1]
  MIC: 0.37 µM (≈ 0.157 µg/mL)

## COc1ccc2nc(C)cc(OCC(=O)Nc3ccc(N4CCOCC4)cc3)c2c1
[1]
  MIC: 3.1 µM (≈ 1.26 µg/mL)
